The text below walks through data of ChEMBL document CHEMBL2177030.

The target of experiment [1] is Monoacylglycerol lipase (Mycobacterium tuberculosis H37Rv) (UniProt O07427). In words: Inhibition of Mycobacterium tuberculosis Rv0183 pre-incubated for 30 mins with enzyme before substrate addition by pH-stat technique. In outline: (§1)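 Rv0183 was preincubated 30 min at 25 °C without NaTDC at inhibitor molar excess 2, 4, 20, 40 or 100. Residual monoglyceride lipase activity was measured by pH-stat at 37 °C with MC18 emulsion, pH 8.0, 3 mM NaTDC. xI50 was read from the residual-activity curve. Solvent controls were run. At least duplicate.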
Chain of Monoacylglycerol lipase (Mycobacterium tuberculosis H37Rv) (O07427 whole entry): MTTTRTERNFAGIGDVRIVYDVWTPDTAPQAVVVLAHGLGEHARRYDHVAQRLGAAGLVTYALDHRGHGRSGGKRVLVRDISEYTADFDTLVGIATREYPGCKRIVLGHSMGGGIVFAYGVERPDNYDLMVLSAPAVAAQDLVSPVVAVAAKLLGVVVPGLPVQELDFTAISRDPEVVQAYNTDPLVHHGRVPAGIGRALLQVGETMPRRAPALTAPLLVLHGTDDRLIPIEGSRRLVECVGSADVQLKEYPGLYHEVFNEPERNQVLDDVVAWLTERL

The target of experiment [2] is T1, Pancreatic triacylglycerol lipase (Homo sapiens) (UniProt P16233).
T1 sequence (whole entry): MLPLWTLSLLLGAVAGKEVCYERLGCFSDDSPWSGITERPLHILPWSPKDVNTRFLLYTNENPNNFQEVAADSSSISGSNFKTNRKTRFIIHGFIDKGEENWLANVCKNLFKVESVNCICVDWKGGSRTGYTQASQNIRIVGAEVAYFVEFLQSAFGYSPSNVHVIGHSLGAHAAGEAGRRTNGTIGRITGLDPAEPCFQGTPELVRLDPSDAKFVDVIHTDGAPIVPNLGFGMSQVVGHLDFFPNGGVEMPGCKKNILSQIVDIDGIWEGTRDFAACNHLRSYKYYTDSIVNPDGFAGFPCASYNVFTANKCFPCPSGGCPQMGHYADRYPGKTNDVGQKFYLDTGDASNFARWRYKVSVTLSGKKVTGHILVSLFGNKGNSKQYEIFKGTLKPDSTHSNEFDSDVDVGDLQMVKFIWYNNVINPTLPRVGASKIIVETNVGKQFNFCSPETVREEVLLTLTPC

Experiment [3] addresses T2, Cutinase 1 (Fusarium vanettenii) (UniProt P00590).
T2 sequence (whole entry): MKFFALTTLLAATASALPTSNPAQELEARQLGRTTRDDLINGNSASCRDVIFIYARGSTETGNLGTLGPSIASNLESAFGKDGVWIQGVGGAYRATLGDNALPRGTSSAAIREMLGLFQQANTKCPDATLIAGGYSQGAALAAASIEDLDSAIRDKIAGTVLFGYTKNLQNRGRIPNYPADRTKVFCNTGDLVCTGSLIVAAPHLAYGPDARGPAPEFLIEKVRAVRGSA
Briefly: Inhibition of Fusarium solani pisi cutinase pre-incubated for 30 mins with enzyme before substrate addition by pH-stat technique. The method in brief: (§2)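 Cutinase was preincubated for 30 min at 25 °C in 2 mM NaTDC, substrate absent, at inhibitor molar excess xI 2, 4, 20, 40 or 100. Residual activity was measured by pH-stat at 37 °C on TC4 emulsion at pH 8.0 with 0.25 mM NaTDC. xI50 is the molar excess giving 50% activity. Isopropanol controls were run. At least duplicate.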

Experiment [4] addresses T3, Gastric triacylglycerol lipase (Canis lupus familiaris) (UniProt P80035).
T3 sequence (whole entry): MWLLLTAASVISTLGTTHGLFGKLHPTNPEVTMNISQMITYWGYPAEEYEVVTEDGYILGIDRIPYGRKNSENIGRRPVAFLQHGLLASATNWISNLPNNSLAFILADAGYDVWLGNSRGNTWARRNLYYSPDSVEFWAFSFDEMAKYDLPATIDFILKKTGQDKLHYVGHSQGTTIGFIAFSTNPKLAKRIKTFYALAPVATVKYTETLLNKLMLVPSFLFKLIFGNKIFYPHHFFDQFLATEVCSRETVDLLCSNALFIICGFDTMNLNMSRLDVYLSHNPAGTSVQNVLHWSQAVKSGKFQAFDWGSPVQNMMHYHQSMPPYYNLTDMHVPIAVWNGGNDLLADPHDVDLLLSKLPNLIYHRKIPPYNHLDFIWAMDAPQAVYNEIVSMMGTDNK
In words: Inhibition of dog recombinant gastric lipase expressed in transgenic maize pre-incubated for 30 mins with enzyme before substrate addition by pH-stat technique. Type of experiment: tissue-based. As to conditions: Stomach. The method in brief: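 Gastric lipase was incubated 30 min at 25 °C with 4 mM NaTDC at inhibitor xI 2–100. Residual activity was measured by pH-stat at 37 °C on TC4 emulsion in 150 mM NaCl, 2 mM NaTDC, 2 µM BSA, pH 5.5. xI50 is the molar excess halving activity. At least duplicate.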

In experiment [5] the target is T4, Pancreatic lipase-related protein 2 (Cavia porcellus) (UniProt P81139).
T4 sequence (whole entry): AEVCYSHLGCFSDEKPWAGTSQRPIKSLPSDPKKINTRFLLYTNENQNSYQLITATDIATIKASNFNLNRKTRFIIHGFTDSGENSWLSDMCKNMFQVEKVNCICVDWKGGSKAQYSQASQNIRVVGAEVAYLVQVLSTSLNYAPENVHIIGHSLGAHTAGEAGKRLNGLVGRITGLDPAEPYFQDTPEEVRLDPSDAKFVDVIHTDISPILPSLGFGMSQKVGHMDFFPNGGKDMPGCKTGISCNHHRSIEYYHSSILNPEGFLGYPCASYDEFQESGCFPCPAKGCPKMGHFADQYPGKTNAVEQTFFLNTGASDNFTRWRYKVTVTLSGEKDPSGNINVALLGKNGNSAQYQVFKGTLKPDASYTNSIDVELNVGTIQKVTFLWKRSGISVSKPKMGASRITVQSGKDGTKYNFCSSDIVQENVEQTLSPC
Briefly: Inhibition of guinea pig recombinant PLRP2 expressed in Aspergillus oryzae pre-incubated for 30 mins with enzyme before substrate addition by pH-stat technique.

In experiment [6] the test system is Mycobacterium tuberculosis. In words: Inhibition of Mycobacterium tuberculosis LipY pre-incubated for 30 mins with enzyme before substrate addition by pH-stat technique. In outline:
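Without NaTDC, LipY was incubated 30 min at 25 °C with inhibitor at xI 2–100. Residual activity was determined by pH-stat at 37 °C on TC4 in 2.5 mM Tris-HCl pH 7.5, 300 mM NaCl, 3 mM NaTDC. xI50 was taken from activity versus molar excess. Isopropanol-only controls were run. At least duplicate.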

Experiment [7] concerns the target T4, Pancreatic lipase-related protein 2 (Cavia porcellus). Briefly: Inhibition of guinea pig recombinant PLRP2 expressed in Aspergillus oryzae at 200 molar excess compound concentration pre-incubated for 2 hrs with enzyme before substrate addition by pH-stat technique.
In experiment [8] the target is T1, Pancreatic triacylglycerol lipase (Homo sapiens). Briefly: Inhibition of human recombinant pancreatic lipase expressed in Pichia pastoris at 200 molar excess compound concentration pre-incubated for 2 hrs with enzyme before substrate addition by pH-stat technique.
Experiment [9] addresses T3, Gastric triacylglycerol lipase (Canis lupus familiaris). In words: Inhibition of dog recombinant gastric lipase expressed in transgenic maize at 200 molar excess compound concentration pre-incubated for 2 hrs with enzyme before substrate addition by pH-stat technique. Type of experiment: single protein. As to conditions: Stomach.
For experiment [10], the target named is Monoacylglycerol lipase (Mycobacterium tuberculosis H37Rv) (UniProt O07427). Briefly: Inhibition of Mycobacterium tuberculosis Rv0183 assessed as residual enzyme activity pre-incubated for 30 mins with enzyme before substrate addition by pH-stat technique. The method in brief:
as §1

For experiment [11] the target is unchanged. In words: Inhibition of Mycobacterium tuberculosis Rv0183 assessed as half inactivation time pre-incubated with enzyme before substrate addition by pH-stat technique. In outline: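 For the time course, Rv0183 was exposed to inhibitor at xI 4 at 25 °C without bile salt for 1 h. Residual activity was read at intervals by pH-stat at 37 °C using 100 µL MC18 in 15 mL 2.5 mM Tris-HCl pH 8.0, 150 mM NaCl, 3 mM NaTDC. t1/2 was derived from the curve. Runs were done at least in duplicate.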

Experiment [12] shares this target. In words: Inhibition of Mycobacterium tuberculosis Rv0183 assessed as covalent bond formation with enzyme serine residue by measuring change in molecular weight of enzyme-compound complexes at 40 molar excess compound concentration pre-incubated for 30 mins with enzyme before substrate addition by MALDI-TOF mass spectrometry method. The method in brief: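 Each enzyme was preincubated with the inhibitor for 30 min at 25 °C at xI 40, with the inhibitor taken from a 5 mg/mL isopropanol stock. Intact masses of native and inhibited protein were measured by MALDI-TOF. For tryptic mapping, 5–50 pmol protein was reduced with DTT, alkylated with iodoacetamide and digested overnight at 37 °C.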

For experiment [13], the system named is Mycobacterium tuberculosis. Briefly: Inhibition of Mycobacterium tuberculosis LipY at 40 molar excess compound concentration pre-incubated for 30 mins with enzyme before substrate addition by pH-stat technique.
Experiment [14] concerns the target T2, Cutinase 1 (Fusarium vanettenii). In words: Inhibition of Fusarium solani pisi cutinase assessed as half inactivation time pre-incubated with enzyme before substrate addition by pH-stat technique. In outline:
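Cutinase was preincubated at 25 °C with inhibitor at xI 4 in 2 mM NaTDC for 1 h. Residual activity was sampled at intervals by pH-stat at 37 °C on TC4 emulsion in 2.5 mM Tris-HCl pH 8.0, 150 mM NaCl, 0.25 mM NaTDC. t1/2 was taken from the time course. Runs were done at least in duplicate.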

The target is the same in experiment [15]. In words: Inhibition of Fusarium solani pisi cutinase assessed as residual enzyme activity pre-incubated for 30 mins with enzyme before substrate addition by pH-stat technique. In outline:
as §2

Each structure is given as a SMILES string. The source made the active and inactive calls. The rule behind the calls is not given here. Some results are limits rather than exact numbers.

Consider `CCCCCCCCCCC[C@@H](C[C@@H]1OC(=O)[C@H]1CCCCCC)OC(=O)[C@H](CC(C)C)NC=O`, for which the XI50 was over 200 molar excess in experiment [1]; 18.4 molar excess in experiment [2]; 2.52 molar excess in experiment [3]; 5.6 molar excess in experiment [4]; 0.53 molar excess in experiment [5]; 7.07 molar excess in experiment [6].

On to `CCCCCCCCCC[C@@H]1CC[P@@](=O)(OC)OC(C)=C1C(=O)OC` (racemic), for which the XI50 in experiment [1] was found to be 1.13 molar excess; in experiment [3] it was 1.98 molar excess; in experiment [6] it was 2.81 molar excess. Also, the inhibition result in [7], in [8] and in [9] was “inactive” throughout. For the same compound, the Activity in [10] was determined as 6%; in [12] it was 377 Da. For the same compound, the T1/2 in experiment [11] was 86.4 s.

In the case of `CO[P@]1(=O)OC[C@H]2COC(=O)C2=C(C)O1` (racemic), the XI50 in experiment [1] came to 5.22 molar excess; in experiment [3], 0.96 molar excess. Moreover, the inhibition entry in experiment [7], in experiment [8] and in [9] was “inactive” each time. The inhibition in experiment [13] turned out to be 14%. In addition, the T1/2 in [14] was determined as 10.8 s. In experiment [15], the Activity was 6%.
